Assay outcomes (PubChem)
A selection: hits, their analogues and other compounds. The true share with any hit is near 4.5%.
HCV NS3 hel inh – HCV NS3 helicase inhibition; hit rate 0.56% among 290,000; AID 1800; inhibition, % at 10.9 µM; NS3 helicase DNA unwinding, Cy5 molecular beacon fluorescence;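 active means inhibition above the mean of all tested compounds plus 3 SD, set per campaign, cut at about 35% in these data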
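Assay system: hepatitis C virus NS3 helicase domain fragment enzyme. Also added: annealed dual-labelled DNA beacon duplex, ATP-started. Timing: 1 h reaction at 25 °C, ATP-initiated. Technique: Cy5 fluorescence at 0 and 60 min, beacon hairpin quenching. Evaluation: % inhibition of unwinding. Replication: one well per compound.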
UPR CHOP act – activators of apoptotic arm of unfolded protein response (CHOP); CHO-CHOP luciferase reporter, UPR activation, luminescence; percent of tunicamycin response over DMSO baseline; activation, % at 10 µM; hit rate 0.34% among 330,000; AID 449763;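 active means at 10 µM dose, activation of 40% or more, normalized to positive control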
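System: CHO-CHOP luciferase reporter cell line | Buffer or medium: F12 medium containing 10% fetal bovine serum | Doses: One dose, 10 µM in 0.5% DMSO | Times: 6 h compound exposure at 37 °C after overnight seeding | Signal: Luciferase luminescence | Read-out: % activation vs tunicamycin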
M18AAP inhibitor – PfM18AAP enzyme inhibition; AID 1822; inhibition, % at 7.35 µM; hit rate 1.2% among 290,000; recombinant PfM18AAP, H-Glu-NHMec fluorogenic cleavage;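 active means inhibition above the campaign mean inhibition over all tested compounds plus 3 SD, cut at about 28% in these data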
CHOP inhibitor – blocks CHOP induction under ER stress; AID 2732; hit rate 3.8% among 220,000; inhibition, % at 10 µM; CHO-K1 CHOP-promoter luciferase, tunicamycin-induced, 15-18 h;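 active means compounds that reduced the stress-induced luciferase reporter signal by more than about 70% of percent inhibition, limit read from the data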
p97 inhibitor – inhibitors of human p97 ATPase; recombinant p97 ATPase, Kinase-Glo ATP luminescence, 3 h; inhibition, % at 8 µM; hit rate 0.42% among 220,000; in the data active means inhibition above about 15%
Target sequence (P55072 whole entry, looked up): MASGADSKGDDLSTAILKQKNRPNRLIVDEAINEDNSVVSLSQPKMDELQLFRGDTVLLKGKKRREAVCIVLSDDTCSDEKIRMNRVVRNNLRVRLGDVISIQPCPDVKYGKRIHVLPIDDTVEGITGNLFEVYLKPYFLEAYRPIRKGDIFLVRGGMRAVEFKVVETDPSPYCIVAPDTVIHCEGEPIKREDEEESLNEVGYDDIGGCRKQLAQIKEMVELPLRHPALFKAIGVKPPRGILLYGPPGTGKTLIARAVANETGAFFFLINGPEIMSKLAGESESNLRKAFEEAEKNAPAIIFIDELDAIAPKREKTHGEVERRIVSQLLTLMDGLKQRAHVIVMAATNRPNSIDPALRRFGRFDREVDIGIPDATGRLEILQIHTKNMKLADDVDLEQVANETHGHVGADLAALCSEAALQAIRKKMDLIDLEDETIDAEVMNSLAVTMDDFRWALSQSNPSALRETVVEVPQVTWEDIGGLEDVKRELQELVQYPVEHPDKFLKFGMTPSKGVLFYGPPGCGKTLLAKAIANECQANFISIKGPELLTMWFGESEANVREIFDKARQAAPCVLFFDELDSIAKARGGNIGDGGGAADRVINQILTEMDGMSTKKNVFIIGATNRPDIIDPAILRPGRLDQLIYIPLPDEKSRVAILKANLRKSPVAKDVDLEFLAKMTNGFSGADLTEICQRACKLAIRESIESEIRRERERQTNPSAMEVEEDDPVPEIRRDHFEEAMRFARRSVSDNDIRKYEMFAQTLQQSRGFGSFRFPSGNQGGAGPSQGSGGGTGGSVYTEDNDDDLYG
XBP1 UPR activ – activators of adaptive arm of unfolded protein response (XBP1); hit rate 0.33% among 330,000; CHO-XBP1 luciferase reporter, IRE1-XBP1 UPR activation, luminescence; percent of tunicamycin response, DMSO as zero; activation, % at 20 µM;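 active means versus positive control, 20 µM dose yields 30% or more activation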
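incubation = overnight seeding at 37 °C, 6 h compound treatment at 37 °C | assay system = CHO-XBP1 cells stably carrying IRE1-XBP1-driven luciferase reporter | input = 1000 cells per well | detection = luciferase luminescence | dosing = single point, 20 µM final compound, 1% DMSO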
A number is an active result.

COC(=O)c1ccc(-n2nnnc2SCC(=O)Nc2ccccc2F)cc1 was read as HCV NS3 hel inh inactive, UPR CHOP act inactive, M18AAP inhibitor inactive and XBP1 UPR activ inactive.
`CCOC(=O)c1c(C)[nH]c(O)c1C=Nc1ccc(C(F)(F)F)cc1` gave HCV NS3 hel inh inactive, UPR CHOP act inactive, M18AAP inhibitor inactive, CHOP inhibitor 81.8, p97 inhibitor inactive and XBP1 UPR activ inactive.
For Cc1ccc(NS(=O)(=O)c2ccc(NC(=O)C(C)Sc3ccc(Cl)cc3)cc2)c(C)c1 (stereo unspecified) the results were HCV NS3 hel inh inactive, UPR CHOP act inactive, M18AAP inhibitor inactive, CHOP inhibitor 83, p97 inhibitor inactive and XBP1 UPR activ inactive.
Screening Cn1c(N)c(C(=O)COC(=O)CCOc2ccc(C(C)(C)C)cc2)c(=O)n(C)c1=O returned HCV NS3 hel inh inactive, UPR CHOP act inactive, M18AAP inhibitor inactive, CHOP inhibitor 71.0, p97 inhibitor inactive and XBP1 UPR activ inactive.
`COc1ccc(-c2nnc(SCC(=O)Nc3nc4ccccc4s3)n2C)cc1` gave HCV NS3 hel inh inactive, UPR CHOP act inactive, M18AAP inhibitor inactive, CHOP inhibitor 93, p97 inhibitor inactive and XBP1 UPR activ inactive.
COc1cc(OC)cc(-c2cc3nc(C)c(CCC(=O)NC(C)CCc4ccco4)c(C)n3n2)c1 (stereo unspecified) was read as HCV NS3 hel inh inactive, UPR CHOP act inactive, M18AAP inhibitor inactive, p97 inhibitor inactive and XBP1 UPR activ inactive.
`O=C(NC1CCCCC1)C(c1ccc(O)cc1)N(C(=O)c1cnccn1)c1cccc(F)c1` (stereo unspecified) gave HCV NS3 hel inh inactive, UPR CHOP act inactive, M18AAP inhibitor inactive and XBP1 UPR activ inactive.
Cc1ccc(-n2ncc3c(N4CCCC4)ncnc32)c(C)c1 was read as HCV NS3 hel inh inactive, UPR CHOP act inactive, M18AAP inhibitor inactive, CHOP inhibitor inactive, p97 inhibitor inactive and XBP1 UPR activ inactive.
`C=CCn1c(=NC(=O)c2ccco2)sc2cc(C(=O)OC)ccc21` gave HCV NS3 hel inh inactive, UPR CHOP act inactive, M18AAP inhibitor inactive, CHOP inhibitor 80, p97 inhibitor inactive and XBP1 UPR activ inactive.
For COCc1nc2c([nH]1)c(=O)n(C)c(=O)n2CC(C)C the results were UPR CHOP act inactive, CHOP inhibitor inactive and XBP1 UPR activ inactive.
Cc1ccc(C)c(N(C(=O)Cn2nnc3ccccc32)C(C(=O)NC(C)(C)C)c2ccsc2)c1 (stereo unspecified) was read as HCV NS3 hel inh inactive, UPR CHOP act inactive, M18AAP inhibitor inactive, CHOP inhibitor 71, p97 inhibitor inactive and XBP1 UPR activ inactive.
Cc1ccc(/C(O)=C2\C(=O)C(=O)N(c3cc(C)on3)C2c2cccc(Br)c2)cc1 (stereo unspecified) was read as HCV NS3 hel inh inactive, UPR CHOP act inactive, M18AAP inhibitor inactive, CHOP inhibitor inactive, p97 inhibitor inactive and XBP1 UPR activ inactive.
CC1(C)CC(=O)C(/C=N/c2ncccc2C(=O)O)=C(O)C1 was read as HCV NS3 hel inh inactive, UPR CHOP act inactive, M18AAP inhibitor inactive, CHOP inhibitor 78, p97 inhibitor inactive and XBP1 UPR activ inactive.
Screening NS(=O)(=O)c1ccc(NC(=S)N2CCN(c3ccc(Cl)c(Cl)c3)CC2)cc1 returned HCV NS3 hel inh inactive, UPR CHOP act inactive, M18AAP inhibitor inactive, CHOP inhibitor 87.2, p97 inhibitor inactive and XBP1 UPR activ inactive.
`Cc1ccccc1CC(=O)Nc1cccnc1` gave HCV NS3 hel inh inactive, UPR CHOP act inactive, M18AAP inhibitor inactive and XBP1 UPR activ inactive.
For Cc1cc(C)n2c(Nc3ccc4c(c3)OCCO4)c(-c3ccco3)nc2n1 the results were HCV NS3 hel inh 60, M18AAP inhibitor inactive, CHOP inhibitor inactive and p97 inhibitor inactive.
CCOc1ccc(OCCSc2nc3ccccc3o2)cc1 was read as HCV NS3 hel inh inactive, UPR CHOP act inactive, M18AAP inhibitor inactive, CHOP inhibitor 77, p97 inhibitor inactive and XBP1 UPR activ inactive.
For CCCNC(=O)COc1coc(CN2CCN(c3ccc(F)cc3)CC2)cc1=O the results were HCV NS3 hel inh inactive, UPR CHOP act inactive, M18AAP inhibitor inactive and XBP1 UPR activ inactive.
`CCCN1C(=O)/C(=C/c2ccccc2OCc2ccc(C(=O)O)cc2)NC1=S` gave HCV NS3 hel inh inactive, UPR CHOP act inactive, M18AAP inhibitor inactive, CHOP inhibitor inactive, p97 inhibitor inactive and XBP1 UPR activ inactive.
For CCN(CC)C(=O)N1c2ccccc2CC(N(CC)CC)c2ccccc21 (stereo unspecified) the results were HCV NS3 hel inh inactive, UPR CHOP act inactive, M18AAP inhibitor inactive, CHOP inhibitor 85, p97 inhibitor inactive and XBP1 UPR activ inactive.
Screening C/C(=N\NC(=O)COc1ccc(C(C)(C)C)cc1)c1cc2ccccc2o1 returned HCV NS3 hel inh inactive, UPR CHOP act inactive, M18AAP inhibitor inactive, CHOP inhibitor 73.8, p97 inhibitor inactive and XBP1 UPR activ inactive.
`Cc1ccc(OCc2nc(-c3ccccc3)no2)cc1` gave HCV NS3 hel inh inactive, UPR CHOP act inactive, M18AAP inhibitor inactive, CHOP inhibitor inactive, p97 inhibitor inactive and XBP1 UPR activ inactive.
`O=C1NC(c2ccccc2)(C(F)(F)F)SC2=NCCCN12` (stereo unspecified) gave HCV NS3 hel inh inactive, UPR CHOP act inactive, M18AAP inhibitor inactive, CHOP inhibitor inactive, p97 inhibitor inactive and XBP1 UPR activ inactive.
Screening Cc1ccc(C(=O)c2sc3nsc(C)c3c2N)cc1 returned HCV NS3 hel inh inactive, UPR CHOP act inactive, M18AAP inhibitor inactive, CHOP inhibitor inactive, p97 inhibitor inactive and XBP1 UPR activ inactive.
Screening C=CCN=C1NN=C(c2cc(C)n(CC=C)c2C)CS1 returned HCV NS3 hel inh inactive, UPR CHOP act inactive, M18AAP inhibitor inactive, CHOP inhibitor 92.7, p97 inhibitor inactive and XBP1 UPR activ inactive.
For O=c1c2ccccc2nc(N/N=C/c2c(O)ccc3ccccc23)n1O the results were HCV NS3 hel inh inactive, UPR CHOP act inactive, M18AAP inhibitor 30.4, CHOP inhibitor inactive, p97 inhibitor inactive and XBP1 UPR activ inactive.
COc1ccc(/C=C2/SC(=S)N(n3c(C)ccc3C)C2=O)cc1 was read as HCV NS3 hel inh inactive, UPR CHOP act inactive, M18AAP inhibitor inactive, CHOP inhibitor 90.3, p97 inhibitor inactive and XBP1 UPR activ inactive.
For CN(C#N)c1nc(Cl)nc(Nc2cccc(Cl)c2)n1 the results were HCV NS3 hel inh inactive, UPR CHOP act inactive, M18AAP inhibitor inactive, CHOP inhibitor inactive, p97 inhibitor 15 and XBP1 UPR activ inactive.
Screening CC(C)(C)OC(=O)N[C@@H](Cc1ccccc1)c1nnc(SCC(=O)O)o1 returned HCV NS3 hel inh inactive, UPR CHOP act inactive, M18AAP inhibitor inactive, CHOP inhibitor inactive, p97 inhibitor inactive and XBP1 UPR activ inactive.
C#CCOCCOCCOCCNc1nc(N2CCOCC2)nc(N2CCN(C(=O)[C@H](CCC(=O)O)n3cc(C(N)Cc4ccc(O)cc4)nn3)CC2)n1 (stereo partly specified) was read as HCV NS3 hel inh inactive, UPR CHOP act inactive, M18AAP inhibitor inactive, CHOP inhibitor inactive, p97 inhibitor inactive and XBP1 UPR activ inactive.
CCOC(=O)c1nc2c(=O)n(C)c(=O)n(C)c2n(C)c1=O was read as UPR CHOP act inactive and XBP1 UPR activ inactive.
